From ChEMBL document CHEMBL1140263, “Structure-based design, synthesis, and study of potent inhibitors of beta-ketoacyl-acyl carrier protein synthase III as potential antimicrobial agents” (J Med Chem, 2005)
In brackets after ≈: the same amount, converted by molar mass.

Experiments:
[1] = biological target: T1, Beta-ketoacyl-[acyl-carrier-protein] synthase III (Enterococcus faecalis (strain ATCC 700802 / V583), UniProt Q820T1); experiment: Inhibitory concentration against Enterococcus faecalis beta-Ketoacyl-acyl carrier protein synthase III
T1 sequence (Q820T1 whole entry): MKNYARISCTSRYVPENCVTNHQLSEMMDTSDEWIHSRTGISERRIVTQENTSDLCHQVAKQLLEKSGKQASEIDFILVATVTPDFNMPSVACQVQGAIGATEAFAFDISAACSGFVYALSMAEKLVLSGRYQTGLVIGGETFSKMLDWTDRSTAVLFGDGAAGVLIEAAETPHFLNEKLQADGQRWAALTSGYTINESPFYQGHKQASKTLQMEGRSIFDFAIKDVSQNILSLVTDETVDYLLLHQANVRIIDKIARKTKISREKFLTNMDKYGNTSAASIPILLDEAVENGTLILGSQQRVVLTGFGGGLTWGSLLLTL
In short: (§1)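 Coupled FabD/FabH radiometric assay with His-tagged or tagless FabH expressed in E. coli BL21(DE3). The mix held 100 mM sodium phosphate pH 7.0, 2 mM DTT, 1 mM MgCl₂, 12.5 µM E. coli holo-ACP, 10 nM FabD and 3-5 nM FabH. Malonyl-CoA was added for 1 min, then acetyl-CoA plus [³H]acetyl-CoA, NADH and NADPH for 19 min. TCA-precipitated protein was counted by liquid scintillation; DMSO ≤2% final.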

Streptococcus pyogenes = experiment: Minimum inhibitory concentration against Streptococcus pyogenes NZ131; format: functional
[2] = Minimum inhibitory concentration against Enterococcus faecalis VRE 583; format: functional, Enterococcus faecalis V583
Staphylococcus aureus = experiment: Minimum inhibitory concentration against Staphylococcus aureus MRSA 703; format: functional
Escherichia coli = experiment: Minimum inhibitory concentration against Escherichia coli TolC- mutant in presence of membrane permeablizing agent polymyxin B; format: functional
Neisseria meningitidis = experiment: Minimum inhibitory concentration against Neisseria meningitides MC58 in presence of membrane permeablizing agent polymyxin B; format: functional
Streptococcus pneumoniae = experiment: Minimum inhibitory concentration against Streptococcus pneumonia ATCC 6301; format: functional
[3] = biological target: T2, Beta-ketoacyl-[acyl-carrier-protein] synthase III (Haemophilus influenzae (strain ATCC 51907 / DSM 11121 / KW20 / Rd), UniProt P43711); experiment: Inhibitory concentration against Haemophilus influenzae beta-Ketoacyl-acyl carrier protein synthase III; in short: as §1
T2 sequence (P43711 whole entry): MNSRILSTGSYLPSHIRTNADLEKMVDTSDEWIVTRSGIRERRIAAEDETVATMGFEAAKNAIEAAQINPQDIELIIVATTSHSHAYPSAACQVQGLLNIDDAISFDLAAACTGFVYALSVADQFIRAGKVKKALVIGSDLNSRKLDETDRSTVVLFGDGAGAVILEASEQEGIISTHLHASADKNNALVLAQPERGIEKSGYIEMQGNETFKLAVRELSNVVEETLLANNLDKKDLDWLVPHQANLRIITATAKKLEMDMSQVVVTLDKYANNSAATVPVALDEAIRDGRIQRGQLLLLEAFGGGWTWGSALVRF

[4] = biological target: T3, Beta-ketoacyl-[acyl-carrier-protein] synthase III (Streptococcus pyogenes serotype M3 (strain ATCC BAA-595 / MGAS315), UniProt P0DB00); experiment: Inhibitory concentration against Streptococcus pyogenes beta-Ketoacyl-acyl carrier protein synthase III
T3 sequence (P0DB00 whole entry): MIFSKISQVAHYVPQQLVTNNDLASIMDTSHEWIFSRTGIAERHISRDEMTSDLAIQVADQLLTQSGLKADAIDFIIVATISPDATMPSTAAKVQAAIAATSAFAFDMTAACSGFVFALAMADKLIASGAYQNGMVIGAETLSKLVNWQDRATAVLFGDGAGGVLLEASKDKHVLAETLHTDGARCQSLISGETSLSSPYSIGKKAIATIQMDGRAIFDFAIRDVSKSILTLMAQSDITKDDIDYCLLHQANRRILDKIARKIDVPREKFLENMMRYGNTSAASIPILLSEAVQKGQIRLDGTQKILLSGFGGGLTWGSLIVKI
In short: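 S. pyogenes FabH (10 nM, His-tagged or tagless, expressed in E. coli BL21(DE3)) was run in a coupled assay with 10 nM FabD, 12.5 µM holo-ACP, 100 mM sodium phosphate pH 7.0, 2 mM DTT and 1 mM MgCl₂. Malonyl-CoA was added for 1 min, then [³H]acetyl-CoA/acetyl-CoA with NADH and NADPH for 19 min. The reaction was stopped with cold TCA and the pellet read by scintillation. Inhibitor DMSO ≤2%.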

[5] = biological target: T4, Beta-ketoacyl-[acyl-carrier-protein] synthase III (Staphylococcus aureus subsp. aureus Mu50, UniProt P68795); experiment: Inhibitory concentration against Staphylococcus aureus beta-Ketoacyl-acyl carrier protein synthase III
T4 sequence (P68795 whole entry): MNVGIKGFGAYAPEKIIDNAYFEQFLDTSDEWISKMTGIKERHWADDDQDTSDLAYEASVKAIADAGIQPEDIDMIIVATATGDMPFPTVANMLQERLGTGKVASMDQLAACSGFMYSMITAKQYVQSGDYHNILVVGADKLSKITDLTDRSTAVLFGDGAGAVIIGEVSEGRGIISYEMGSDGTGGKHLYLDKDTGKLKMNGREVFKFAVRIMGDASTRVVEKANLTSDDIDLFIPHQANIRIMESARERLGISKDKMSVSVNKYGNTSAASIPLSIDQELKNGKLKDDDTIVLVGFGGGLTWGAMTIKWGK
In short: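 Coupled FabD/FabH radiometric assay, 100 µL final, pH 7.0: 100 mM sodium phosphate, 2 mM DTT, 1 mM MgCl2, 12.5 µM E. coli holo-ACP, 10 nM FabD, 20 nM S. aureus FabH (His-tagged or tagless, expressed in E. coli BL21(DE3)). FabD started with malonyl-CoA for 1 min. Acetyl-CoA plus [3H]acetyl-CoA, NADH and NADPH then added; FabH reaction 19 min. Stopped with TCA; pellet counted by liquid scintillation. DMSO ≤2% final.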

## Cc1cc(-c2ccc(C(=O)Nc3ccccc3C(=O)O)cc2Oc2ccccc2)ccc1F
[1]
  IC50: 0.24 µM
Streptococcus pyogenes
  MIC: 2.8 µg/mL (≈ 6.34 µM)
[2]
  MIC: 2.8 µg/mL (≈ 6.34 µM)
Staphylococcus aureus
  MIC: 5.6 µg/mL (≈ 12.7 µM)
Escherichia coli
  MIC: 0.7 µg/mL
Neisseria meningitidis
  MIC: 0.7 µg/mL
Streptococcus pneumoniae
  MIC: 0.7 µg/mL (≈ 1.59 µM)

## CN1CCN(c2ccc(C(=O)Nc3ccccc3C(=O)O)cc2Oc2ccccc2)CC1
[1]
  IC50: 25 µM

## O=C(Nc1ccccc1C(=O)O)c1ccc(N2CCSCC2)c(Oc2ccccc2)c1
[1]
  IC50: 1.2 µM

## O=C(Nc1ccccc1C(=O)O)c1ccc(-c2ccc(F)cc2F)c(Oc2ccccc2)c1
[1]
  IC50: 0.16 µM
Streptococcus pyogenes
  MIC: 2.8 µg/mL (≈ 6.29 µM)
[2]
  MIC: 11.3 µg/mL (≈ 25.4 µM)
Staphylococcus aureus
  MIC: 5.6 µg/mL (≈ 12.6 µM)
Escherichia coli
  MIC: 0.7 µg/mL
Neisseria meningitidis
  MIC: 0.36 µg/mL
Streptococcus pneumoniae
  MIC: 2.8 µg/mL (≈ 6.29 µM)

## O=C(Nc1ccccc1C(=O)O)c1ccc(-c2cccnc2)c(Oc2ccccc2)c1
[1]
  IC50: 0.11 µM

## O=C(O)c1ccc(-c2ccc(C(=O)Nc3ccccc3C(=O)O)cc2Oc2ccccc2)cc1
[1]
  IC50: 2.1 µM

## O=C(Nc1ccccc1C(=O)O)c1ccc(N2CCNCC2)c(Oc2ccccc2)c1
[1]
  IC50: 185 µM

## O=C(Nc1ccccc1C(=O)O)c1ccc(-c2cccc(OC(F)(F)F)c2)c(Oc2ccccc2)c1
[1]
  IC50: 0.47 µM

## O=C(Nc1sccc1C(=O)O)c1cccc(Oc2ccccc2)c1
[1]
  IC50: 43 µM

## CCN(CC)S(=O)(=O)c1cc(C(=O)Nc2ccccc2C(=O)O)cc(C)c1Br
[1]
  IC50: 160 µM

## O=C(Nc1cccc(F)c1C(=O)O)c1cccc(Oc2ccccc2)c1
[1]
  IC50: 6 µM

## O=C(Nc1ccccc1C(=O)O)c1cccc(Oc2ccccc2)c1
[1]
  IC50: 2.7 µM

## O=C(Nc1ccccc1C(=O)O)c1ccc(Br)c(Oc2ccccc2)c1
[1]
  IC50: 1.1 µM

## O=C(Nc1ccccc1C(=O)O)c1ccc(N2CCOCC2)c(Oc2ccccc2)c1
[1]
  IC50: 3.2 µM

## O=C(Nc1cccnc1C(=O)O)c1cccc(Oc2ccccc2)c1
[1]
  IC50: 290 µM

## O=C(Nc1ccsc1C(=O)O)c1cccc(Oc2ccccc2)c1
[1]
  IC50: 10.1 µM

## O=C(Nc1ccccc1C(=O)O)c1ccc(F)c(Oc2ccccc2)c1
[1]
  IC50: 3.8 µM

## CCN(CC)S(=O)(=O)c1cc(C(=O)Nc2ccccc2C(=O)O)ccc1Oc1ccccc1
[1]
  IC50: 6.1 µM

## CCN(CC)S(=O)(=O)c1cc(C(=O)Nc2ccccc2C(=O)O)ccc1OC
[1]
  IC50: 11.4 µM

## O=C(Nc1cccc(O)c1C(=O)O)c1cccc(Oc2ccccc2)c1
[1]
  IC50: 0.41 µM

## O=C(Nc1ccccc1C(=O)O)c1ccc(-c2ccc(F)c(Cl)c2)c(Oc2ccccc2)c1
[1]
  IC50: 0.57 µM

## CC1CN(c2ccc(C(=O)Nc3ccccc3C(=O)O)cc2Oc2ccccc2)CC(C)N1 (configuration not stated)
[1]
  IC50: 38 µM

## O=C(Nc1ccccc1C(=O)O)c1ccc(-c2cn[nH]c2)c(Oc2ccccc2)c1
[1]
  IC50: 22 µM

## O=C(Nc1ccccc1C(=O)O)c1ccc(-c2ccc(O)cc2)c(Oc2ccccc2)c1
[1]
  IC50: 0.41 µM

## CC1CC(C)CN(c2ccc(C(=O)Nc3ccccc3C(=O)O)cc2Oc2ccccc2)C1 (configuration not stated)
[1]
  IC50: 0.27 µM
Streptococcus pyogenes
  MIC: 2.8 µg/mL (≈ 6.3 µM)
[2]
  MIC: 11.3 µg/mL (≈ 25.4 µM)
Staphylococcus aureus
  MIC: 5.6 µg/mL (≈ 12.6 µM)
Escherichia coli
  MIC: 5.6 µg/mL
Neisseria meningitidis
  MIC: 2.8 µg/mL
Streptococcus pneumoniae
  MIC: 2.8 µg/mL (≈ 6.3 µM)

## O=C(Nc1ncccc1C(=O)O)c1cccc(Oc2ccccc2)c1
[1]
  IC50: > 1000 µM

## O=C(Nc1ccccc1C(=O)O)c1ccc(-c2ccc(C(F)(F)F)cc2)c(Oc2ccccc2)c1
[1]
  IC50: 0.096 µM
Streptococcus pyogenes
  MIC: 2.8 µg/mL (≈ 5.86 µM)
[2]
  MIC: 5.6 µg/mL (≈ 11.7 µM)
Staphylococcus aureus
  MIC: 5.6 µg/mL (≈ 11.7 µM)
Escherichia coli
  MIC: 0.7 µg/mL
Neisseria meningitidis
  MIC: 1.4 µg/mL
Streptococcus pneumoniae
  MIC: 0.7 µg/mL (≈ 1.47 µM)

## O=C(O)c1ccc(Oc2cccc(C(=O)Nc3ccccc3C(=O)O)c2)cc1
[1]
  IC50: 4.4 µM

## O=C(Nc1ccccc1C(=O)O)c1ccc(N2CCCCC2)c(Oc2ccccc2)c1
[1]
  IC50: 0.29 µM

## CCN(CC)S(=O)(=O)c1cc(C(=O)Nc2ccccc2C(=O)O)ccc1F
[1]
  IC50: 8.4 µM

## CCN(CC)S(=O)(=O)c1cc(C(=O)Nc2ccccc2C(=O)O)ccc1Br
[1]
  IC50: 1.6 µM

## O=C(Nc1ccccc1C(=O)O)c1ccc(-c2ccc(F)c(F)c2)c(Oc2ccccc2)c1
[1]
  IC50: 0.33 µM

## Cc1cc(-c2ccc(C(=O)Nc3ccccc3C(=O)O)cc2Oc2ccccc2)ccc1Cl
[1]
  IC50: 0.25 µM
Streptococcus pyogenes
  MIC: 1.4 µg/mL (≈ 3.06 µM)
[2]
  MIC: 5.6 µg/mL (≈ 12.2 µM)
Staphylococcus aureus
  MIC: 5.6 µg/mL (≈ 12.2 µM)
Escherichia coli
  MIC: 0.7 µg/mL
Neisseria meningitidis
  MIC: 0.7 µg/mL
Streptococcus pneumoniae
  MIC: 2.8 µg/mL (≈ 6.11 µM)

## CCN(CC)S(=O)(=O)c1cc(C(=O)Nc2ccccc2C(=O)O)ccc1-c1ccccc1
[1]
  IC50: 1.6 µM

## O=C(Nc1ccccc1C(=O)O)c1cccc(Oc2ccc(F)cc2)c1
[1]
  IC50: 5 µM

## Cc1ccc(-c2ccc(C(=O)Nc3ccccc3C(=O)O)cc2Oc2ccccc2)cc1
[1]
  IC50: 0.16 µM

## O=C(Nc1ccccc1C(=O)O)c1cccc(Oc2ccncc2)c1
[1]
  IC50: 10 µM

## CCOc1ccc(-c2ccc(C(=O)Nc3ccccc3C(=O)O)cc2Oc2ccccc2)cc1
[1]
  IC50: 0.22 µM

## O=C(O)c1cccc(Oc2cccc(C(=O)Nc3ccccc3C(=O)O)c2)c1
[1]
  IC50: 3.7 µM

## CC(C)c1cccc(-c2ccc(C(=O)Nc3ccccc3C(=O)O)cc2Oc2ccccc2)c1
[1]
  IC50: 0.79 µM
Streptococcus pyogenes
  MIC: 2.8 µg/mL (≈ 6.2 µM)
[2]
  MIC: 5.6 µg/mL (≈ 12.4 µM)
Staphylococcus aureus
  MIC: 5.6 µg/mL (≈ 12.4 µM)
Escherichia coli
  MIC: 2.8 µg/mL
Neisseria meningitidis
  MIC: 1.4 µg/mL
Streptococcus pneumoniae
  MIC: 1.4 µg/mL (≈ 3.1 µM)

## CCN(CC)S(=O)(=O)c1cc(C(=O)Nc2ccccc2C(=O)O)ccc1N1CCCCC1
[1]
  IC50: 2.2 µM

## CCN(CC)S(=O)(=O)c1cc(C(=O)Nc2ccccc2C(=O)O)ccc1OCC1CCCC1
[1]
  IC50: 2.1 µM

## O=C(Nc1ccccc1C(=O)O)c1ccc(-c2ccccc2)c(Oc2ccccc2)c1
[3]
  IC50: > 100 µM
[4]
  IC50: 0.05 µM
[1]
  IC50: 0.056 µM
[5]
  IC50: 10 µM
[2]
  MIC: 22 µg/mL (≈ 53.7 µM)
Staphylococcus aureus
  MIC: 11.3 µg/mL (≈ 27.6 µM)
Escherichia coli
  MIC: 1.4 µg/mL
Neisseria meningitidis
  MIC: 1.4 µg/mL
Streptococcus pneumoniae
  MIC: 1.4 µg/mL (≈ 3.42 µM)
